For five compounds, Potency results are on record in ChEMBL document CHEMBL1122123 (1982).

Assay type in all cases: functional
The test system of assay [1] is Melanocyte-stimulating hormone receptor. Description: In vitro potency of compound to stimulate melanosome dispersion in frog (Rana pipiens) skin relative to alpha-MSH.
The test system of the next assay is lizard. Description: In vitro potency of compound to stimulate melanosome dispersion in lizard skin relative to alpha-MSH. In short, it runs like this:
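Isolated Anolis carolinensis lizard skins were scored in vitro for melanosome dispersion (darkening) across the entire dose-response range. Relative potency is the ratio of the α-MSH concentration giving 50% response to the peptide concentration giving 50% response.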

Assay [2] can be described thus: In vitro potency of compound to stimulate adenylate cyclase activity in melanoma cells relative to alpha-MSH. In short, it runs like this: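 Particulate membranes from Cloudman S-91 mouse melanoma tumors grown in DBA/2J mice were used as a cell-free system, 56 μg of protein per assay. Adenylate cyclase activity was measured as conversion of [α-³²P]ATP to [³²P]cAMP, with cAMP isolated by the Salomon method. Full dose-response curves were run in triplicate. Potency is relative to α-MSH: concentration of α-MSH at 50% response divided by that of the peptide.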

Turning to `CCCC[C@H](NC(C)=O)C(=O)N[C@@H](CCC(=O)O)C(=O)N[C@@H](Cc1c[nH]cn1)C(=O)N[C@H](Cc1ccccc1)C(=O)N[C@@H](CCCN=C(N)N)C(=O)N[C@@H](Cc1c[nH]c2ccccc12)C(=O)NCC(N)=O`, the figures for the Potency (in assay [1]; in the assay with lizard; in assay [2]) were 0.02, 10 and 7.7, respectively.

As for `CSCC[C@H](NC(C)=O)C(=O)N[C@@H](CCC(=O)O)C(=O)N[C@@H](Cc1c[nH]cn1)C(=O)N[C@@H](Cc1ccccc1)C(=O)N[C@@H](CCCN=C(N)N)C(=O)N[C@@H](Cc1c[nH]c2ccccc12)C(=O)NCC(N)=O`, the Potency in assay [1] was 0.0003; with lizard, 0.004.

Ac-YEHFRWG-NH2: the values for the Potency (in assay [1]; in the assay with lizard; in assay [2]) were 0.0002, 0.0006 and 0.001, respectively.

As to `CSCC[C@H](N)C(=O)N[C@@H](CCC(=O)O)C(=O)N[C@@H](Cc1c[nH]cn1)C(=O)N[C@@H](Cc1ccccc1)C(=O)N[C@@H](CCCN=C(N)N)C(=O)N[C@@H](Cc1c[nH]c2ccccc12)C(=O)NCC(=O)O`, the Potency in assay [1] is 1e-05; in the assay on lizard, 4e-05.

Regarding `CCCC[C@H](NC(C)=O)C(=O)N[C@@H](CCC(=O)O)C(=O)N[C@@H](Cc1c[nH]cn1)C(=O)N[C@@H](Cc1ccccc1)C(=O)N[C@@H](CCCN=C(N)N)C(=O)N[C@@H](Cc1c[nH]c2ccccc12)C(=O)NCC(N)=O`, the results for the Potency (in assay [1]; with lizard; in assay [2]) were 0.002, 0.06 and 0.09, respectively.
